Drawing on ChEMBL document CHEMBL1143291, “Synthesis and structure-activity relationships of novel, substituted 5,6-dihydrodibenzo[a,g]quinolizinium P2X7 antagonists” (Bioorg Med Chem Lett, 2009), this text covers IC50, inhibition and Activity for 26 compounds.

What is called pIC50 is −log10 of the IC50, conventionally taken in molar units. The inhibition is the relative decrease from the control value, in per cent.

One test deals with T1, P2X purinoceptor 7 (Homo sapiens, UniProt Q99572).
T1 sequence (Q99572 whole entry): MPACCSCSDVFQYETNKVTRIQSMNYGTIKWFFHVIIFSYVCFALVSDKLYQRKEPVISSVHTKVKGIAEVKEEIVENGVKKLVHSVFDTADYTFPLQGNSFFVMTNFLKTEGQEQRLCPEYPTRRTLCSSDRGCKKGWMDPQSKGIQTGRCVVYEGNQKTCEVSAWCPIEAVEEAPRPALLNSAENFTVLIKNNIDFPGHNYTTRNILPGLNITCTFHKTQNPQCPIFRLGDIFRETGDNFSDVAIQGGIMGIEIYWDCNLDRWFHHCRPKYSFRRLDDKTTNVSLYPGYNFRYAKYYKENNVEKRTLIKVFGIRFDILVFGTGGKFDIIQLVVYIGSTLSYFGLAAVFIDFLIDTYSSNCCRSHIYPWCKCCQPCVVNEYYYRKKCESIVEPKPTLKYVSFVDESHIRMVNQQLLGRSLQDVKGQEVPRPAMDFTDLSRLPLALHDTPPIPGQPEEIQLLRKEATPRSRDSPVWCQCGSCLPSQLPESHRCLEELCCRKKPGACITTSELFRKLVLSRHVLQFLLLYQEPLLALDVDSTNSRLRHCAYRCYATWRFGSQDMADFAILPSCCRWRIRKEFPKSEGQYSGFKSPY
The test can be described thus: Antagonist activity at human P2X7 receptor expressed in HEK293 cells assessed as inhibition of BzATP-induced fluorescent ethidium accumulation. The format is functional, cell-based. Put shortly: (§1)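 Adherent HEK293 cells stably transfected with human P2X7 cDNA were preincubated 30 min with compound. They were then resuspended at 2.5 × 10^6 cells/ml in 20 mM HEPES pH 7.4 with 140 mM KCl, 5 mM glucose, 1 mM EDTA and 0.1 mM ethidium bromide. BzATP was added to 1 mM for 120 min at 37 °C. Ethidium uptake was read by fluorescence (ex 530/20, em 590/20 nm).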

Test [1] has as its system THP-1. The experiment in a line: Inhibition of Bz-ATP-induced IL1-beta release in LPS/IFN-gamma-differentiated human THP1 cells at 1 uM by ELISA. The format is functional. A digest of the protocol: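 THP-1 cells were differentiated for 3 h with 25 ng/ml LPS plus 10 ng/ml IFNγ. They were preincubated 30 min with 1 µM compound, then stimulated with 1 mM BzATP for 30 min. Supernatants were collected by centrifugation (1000 rpm, 5 min) and mature human IL-1β was measured by ELISA. Results are mean ± SD percent inhibition, n = 3.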
(In an ELISA, binding on a coated surface is turned into a signal by an enzyme label.)

In test [2] the target is T2, P2X purinoceptor 7 (Homo sapiens) (UniProt Q99572).
T2 sequence (whole entry): T1 sequence (Q99572 whole entry)
The experiment in a line: Antagonist activity at human P2X7 receptor expressed in HEK293 cells assessed as inhibition of BzATP-induced fluorescent ethidium accumulation at 8 uM. The class given is functional, cell-based. Put shortly: as §1

For test [3], the system named is THP-1. The test can be described thus: Inhibition of Bz-ATP-induced IL1-beta release in LPS/IFN-gamma-differentiated human THP1 cells by ELISA. The format is functional, cell-based. A digest of the protocol: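 Full concentration–response curves used THP-1 cells differentiated for 3 h with 25 ng/ml LPS and 10 ng/ml IFNγ. Cells were preincubated 30 min with compound, then stimulated 30 min with 1 mM BzATP. Mature IL-1β in the centrifuged supernatant was quantified by ELISA.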

pIC50: −log10 of the molar value. The source made the active and inactive calls. The calls are words filed in the database; no cut-off is given here.

As to `COc1ccc2c(Cc3c(F)cccc3Cl)c3[n+](cc2c1OC)CCc1cc2c(cc1-3)OCO2`, on P2X purinoceptor 7, the pIC50 is 6.40. The compound further gave an inhibition at 1 µM in the test on THP-1 [1] of 50%.
The like results for `CCc1c2[n+](cc3c(OCc4ccc(F)cc4C(F)(F)F)c(OC)ccc13)CCc1cc(OC)c(OC)cc1-2` were, in that order, 6.09 and 13%.
For `COc1cc2c(cc1OC)-c1cc3ccc(OC)c(OC)c3c[n+]1CC2`, the result in test [2] was inactive.
Consider `CCCc1c2[n+](cc3c(OC)c(OC)ccc13)CCc1cc(OC)c(OC)cc1-2`, for which, at P2X purinoceptor 7, the pIC50 was 6.30.
Regarding `CCc1c2[n+](cc3c(OCc4ccc(Cl)nc4)c(OC)ccc13)CCc1cc(OC)c(OC)cc1-2`, the pIC50 on P2X purinoceptor 7 is 5.36. In addition, in the test with THP-1 [1], the inhibition at 1 µM worked out at 33%.
As for `CCc1c2[n+](cc3c(OCc4cc(C)ccc4C)c(OC)ccc13)CCc1cc(OC)c(OC)cc1-2`, the pIC50 at P2X purinoceptor 7 was 5.82. This compound came in with an inhibition at 1 µM with THP-1 [1] of 8%.
The like results for `COc1cc(Cc2c3[n+](cc4c(OC)c(OC)ccc24)CCc2cc4c(cc2-3)OCO4)cc(OC)c1` were, in that order, 6.59 and 39%.
The like results for `C=CCc1c2[n+](cc3c(OC)c(OC)ccc13)CCc1cc3c(cc1-2)OCO3` were, in that order, 6.36 and 71%.
As to `COc1ccc2cc3[n+](cc2c1OC)CCc1cc2c(cc1-3)OCO2`, the inhibition in test [2] worked out at 7.03%.
In the case of `COc1ccc2c(c[n+](C)c3c4cc5c(cc4ccc23)OCO5)c1OC`, the outcome with THP-1 [1] was inactive.
Turning to `CCc1c2[n+](cc3c(OCc4ccc(Br)cc4)c(OC)ccc13)CCc1cc(OC)c(OC)cc1-2`, the pIC50 on P2X purinoceptor 7 was 5.59. For the same compound, in the test on THP-1 [1], the inhibition at 1 µM was found to be 5%.
For `CCc1c2[n+](cc3c(OC)c(OC)ccc13)CCc1cc3c(cc1-2)OCO3` the same measures were 6.46 and 73%.
Regarding `CCc1c2[n+](cc3c(OCc4ccc(-c5ccccc5)cc4)c(OC)ccc13)CCc1cc(OC)c(OC)cc1-2`, the pIC50 on P2X purinoceptor 7 is 5.49. Also, in the test with THP-1 [1], the outcome was inactive.
For `CCc1c2[n+](cc3c(OCc4cc(OC)c(OC)cc4[N+](=O)[O-])c(OC)ccc13)CCc1cc(OC)c(OC)cc1-2`, the pIC50 at P2X purinoceptor 7 is 6.77; in the test on THP-1 [3], 6.76. Moreover, testing at 1 µM in the test on THP-1 [1] gave an inhibition of 83%.
Take `CCc1c2[n+](cc3c(OCc4cccc(Cl)c4)c(OC)ccc13)CCc1cc(OC)c(OC)cc1-2`: the pIC50 on P2X purinoceptor 7 was 5.58. In addition, testing at 1 µM with THP-1 [1] gave an inhibition of 7%.
Take `CCc1c2[n+](cc3c(OCc4cc([N+](=O)[O-])ccc4OC)c(OC)ccc13)CCc1cc(OC)c(OC)cc1-2`: the pIC50 on P2X purinoceptor 7 is 6.38. This compound returned an inhibition at 1 µM in the test with THP-1 [1] of 42%.
As for `CCc1c2[n+](cc3c(OCc4cc(C)ccc4[N+](=O)[O-])c(OC)ccc13)CCc1cc(OC)c(OC)cc1-2`, the pIC50 on P2X purinoceptor 7 is 6.14. In addition, 1 µM produced 40% inhibition with THP-1 [1].
With `CCc1c2[n+](cc3c(OCc4ccccc4C)c(OC)ccc13)CCc1cc(OC)c(OC)cc1-2`, at P2X purinoceptor 7, the pIC50 was 5.30. Further, the outcome with THP-1 [1] was inactive.
For `CCc1c2[n+](cc3c(OCc4ccc(OCc5ccccc5)cc4)c(OC)ccc13)CCc1cc(OC)c(OC)cc1-2` the same measures were 5.55 and “inactive”.
With `CCc1c2[n+](cc3c(OCc4ccccc4C(F)(F)F)c(OC)ccc13)CCc1cc(OC)c(OC)cc1-2`, the pIC50 on P2X purinoceptor 7 was 5.59. Further, in the test on THP-1 [1], the inhibition at 1 µM came out at 13%.
The like results for `CC[C@@H]1c2ccc(OC)c(OC)c2CN2CCc3cc4c(cc3[C@H]12)OCO4` (racemic) were, in that order, 6.25 and 34%.
The like results for `CCCC(I)c1c2[n+](cc3c(OC)c(OC)ccc13)CCc1cc3c(cc1-2)OCO3` (centres undefined) were, in that order, 6.38 and 54%.
As to `CN([C@@H](Cc1ccc(OS(=O)(=O)c2cccc3cnccc23)cc1)C(=O)N1CCN(c2ccccc2)CC1)S(=O)(=O)c1cccc2cnccc12`, the figures for the pIC50 on P2X purinoceptor 7 and in the test on THP-1 [3] were 6.47 and 7.09, respectively. The compound also gave an inhibition at 1 µM in the test with THP-1 [1] of 79%.
On to `CCc1c2[n+](cc3c(OCc4cccc([N+](=O)[O-])c4C)c(OC)ccc13)CCc1cc(OC)c(OC)cc1-2`, for which, on P2X purinoceptor 7, the pIC50 was 5.27.
On to `COc1cc2c(cc1OC)-c1c(CC3CCCCC3)c3ccc(OC)c(OC)c3c[n+]1CC2`, for which, at P2X purinoceptor 7, the pIC50 was 5.95. This compound displayed an inhibition at 1 µM in the test on THP-1 [1] of 17%.
Consider `CCc1c2[n+](cc3c(OCc4ccc(C(C)(C)C)cc4)c(OC)ccc13)CCc1cc(OC)c(OC)cc1-2`, for which the pIC50 at P2X purinoceptor 7 is 5.90. In the test on THP-1 [1], this compound had an inhibition at 1 µM of 33%.
